Screening data from PubChem BioAssay.
FLuc inh counter: Photinus pyralis luciferase inhibition counter-screen; ATPLite firefly luciferase biochemical luminescence, 10 min; inhibition, % at 10 µM; hit rate 1.5% among 200,000;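 active means inhibition above about 50% when tested at 10 µM, limit read from the data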
Target sequence (P08659 whole entry, looked up): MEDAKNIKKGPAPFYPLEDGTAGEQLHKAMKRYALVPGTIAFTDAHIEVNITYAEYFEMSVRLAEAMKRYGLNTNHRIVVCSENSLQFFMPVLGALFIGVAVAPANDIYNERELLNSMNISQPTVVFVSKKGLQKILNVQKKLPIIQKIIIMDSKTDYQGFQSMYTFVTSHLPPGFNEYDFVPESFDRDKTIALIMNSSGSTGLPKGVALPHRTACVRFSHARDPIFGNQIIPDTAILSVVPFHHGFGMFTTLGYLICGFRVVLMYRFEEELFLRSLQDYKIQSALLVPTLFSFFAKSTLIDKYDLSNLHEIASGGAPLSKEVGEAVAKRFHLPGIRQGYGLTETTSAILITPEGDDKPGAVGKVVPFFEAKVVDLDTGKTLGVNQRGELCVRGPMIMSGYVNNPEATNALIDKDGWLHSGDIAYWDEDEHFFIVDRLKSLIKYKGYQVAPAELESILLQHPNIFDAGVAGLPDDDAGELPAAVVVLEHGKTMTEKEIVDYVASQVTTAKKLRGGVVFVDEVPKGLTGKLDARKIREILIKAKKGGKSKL
NF-kB expr up: NF-kB expression increase, human neuronal cells; NF-kB reporter expression; stronger effect = higher value; fold change at 12.5 µM; hit rate 1.6% among 190,000; in the data active means fold change above about 3.3
FLuc act counter: affects firefly luciferase, flagging false hits in luciferase stimulation screens | AID 1027 | P08659 | 200,000 tested, under 10 active | ATPlite luciferase biochemical, luminescence, 10 min; 0 = ATP-free wells, 1 = DMSO control | activation factor at 10 µM;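 active means luciferase activation factor, scaled between plate controls, of at least 2 with compound at 10 µM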
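Assay system – cell-free luciferase reagent · Medium – PBS-based ATP solution · Dosing – test compounds dosed from 2 mM stocks in 100% DMSO · Timing – 10 min, room temperature · Technique – light output (luminescence) · Measure – luminescence gain marking luciferase activators · Controls – No-ATP low control, compound-free enzyme-plus-ATP high control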
Pf gametocyte: P. falciparum stage V gametocyte viability inhibition; AID 743093; P. falciparum stage V gametocytes, ATP luminescence, 24 h; hit rate 0.065% among 150,000; inhibition, % at 10.9 µM;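 active means inhibition above the mean plus 3 SD of compounds within the control limits, set per campaign, cut at about 38% in these data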
STAT1 act: STAT1 signaling activation. NIH 3T3 STAT1-luciferase reporter, IFN-gamma, luminescence; 100% = IFN-gamma alone, no compound. activation (% of control), % at 5.5 µM. hit rate 2.6% among 200,000. AID 932;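 active means activation above the screen-wide mean activation plus 3 SD, cut at about 130% in these data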
APP 5'UTR act: activates APP 5'UTR luciferase reporter. SH-SY5Y APP 5'UTR luciferase reporter, luminescence; zero percent = DMSO vehicle wells. activation, % at 2 µM. hit rate 1% among 190,000;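 active means activation above a set limit, based on mean plus 3 SD of controls, cut at about 140% in these data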
Hits are given with their value; 0 = inactive; - = no result given. Rows were chosen to be rich in hits. Some 3.5% of all compounds tested hit in one or more screens of this group.

SMILES	FLuc inh counter	NF-kB expr up	FLuc act counter	Pf gametocyte	STAT1 act	APP 5'UTR act
CC(/C=C1\N=C(SCc2ccccc2Cl)SC1=O)=C\c1ccccc1	0	0	0	-	0	0
Cc1ccc(C(=O)NCCc2csc(-c3cccnc3)n2)cc1	68	0	0	-	0	0
C(=N\Nc1nc2ccccc2[nH]1)/c1ccc2c(c1)OCCO2	-	-	-	0	-	-
C/C(=N\NC(=O)c1c(C)nc2ccccn12)c1ccc(N2CCOCC2)cc1	0	0	0	0	0	0
Cn1c(=O)c2c(ncn2CC(=O)OCC(=O)Nc2ccccc2)n(C)c1=O	0	0	0	0	0	0
CCn1ccc(C(=O)Nc2cccc(Cl)c2)n1	0	0	0	0	141	0
COc1ccc(NC(=O)Nc2cccc3c2O[C@@H](CN(C)CC2CCCCC2)[C@@H](C)CN([C@H](C)CO)C3=O)cc1	-	-	-	0	-	-
CC(C)c1ccc(OCC(=O)NC2=NCCS2)cc1	57	0	0	0	0	0
CC1Oc2ccccc2C=C1/C=N\NC(=O)c1cccnc1 (configuration not stated)	-	-	-	0	-	-
Cc1ccc(C)c(N2CCN(C(=O)Cc3ccc(-n4c(=O)[nH]c5ccsc5c4=O)cc3)CC2)c1	0	0	0	39	0	0
CCOc1ccc(NC(=O)Cc2ccccc2)cc1	0	0	0	0	135	0
CCOc1ccc(N2C(=O)CC(SCCN)C2=O)cc1 (configuration not stated)	57	0	0	0	0	0
CC(CCc1ccccc1)NC(=O)CCC1CCCC1 (configuration not stated)	-	-	-	0	-	-
COCC(C)n1c(SCC(=O)NC(=O)Nc2ccc3c(c2)OCCO3)nc2ccccc2c1=O (configuration not stated)	0	0	0	-	0	0
CCOc1ccc(NC(=O)c2cnccn2)cc1	72	0	0	0	0	150
CCn1c(SCC(=O)Nc2nc(C)c(C(=O)OC)s2)nnc1C(C)C	0	0	0	-	0	0
COC(=O)C1C(=O)C2=C(CC1C)Nc1ccccc1NC2c1cccs1 (configuration not stated)	0	0	0	0	0	0
Cc1cc(N/N=C/c2ccccc2Cl)nc(NCc2ccccc2)n1	60	0	0	-	0	0
CCOc1ccc(C(=O)Nc2ncccc2Cl)cc1	0	0	0	0	129	0
O=S(=O)(Cc1cc(-c2ccccc2)no1)c1ccccc1	0	0	0	0	129	0
CC1CCCC(NC(=O)Nc2cccs2)C1C (configuration not stated)	0	0	0	0	0	0
Cc1ccc(/C=N/Nc2cn[nH]c(=O)n2)o1	0	0	0	0	0	0
CCOC(=S)SCc1cn2cccc(C)c2n1	0	3.8	0	0	0	0
Cc1cc(C)c(S(=O)(=O)NCc2ccccn2)c(C)c1	-	-	-	0	-	-
Brc1ccc(-c2nc(N/N=C/c3cccnc3)c3ccccc3n2)cc1	96	0	0	-	0	0
SMILES	FLuc inh counter	NF-kB expr up	FLuc act counter	Pf gametocyte	STAT1 act	APP 5'UTR act
CN(C)S(=O)(=O)c1ccc(Cl)c(NC(=O)c2ccncc2)c1	0	0	0	0	0	0
CCOCCCNCc1cn(-c2ccc(F)cc2F)nc1-c1ccccc1C	0	0	0	0	0	0
Cc1ccc(O)c(NC(=O)c2noc3c2CCc2ccccc2-3)c1	0	0	0	-	0	0
Cc1cc(C(=O)Cn2nc(C(=O)O)c3ccccc3c2=O)c(C)n1-c1ccccc1	92	0	0	0	0	0
Cc1cc(C(=O)OCn2nnc3ccccc3c2=O)c(C)o1	0	0	0	0	0	0
Cc1nn(C(=O)c2cc3sccc3[nH]2)c(C)c1C	0	0	0	0	138	0
O=C(NN(c1ccccc1)c1ccccc1)c1ccc([N+](=O)[O-])o1	0	3.5	0	0	0	0
O=C(CCCc1ccccc1)NCCC1=CCCCC1	0	0	0	0	136	0
O=C(CN1C(=O)/C(=C\c2cccc(F)c2)Oc2ccccc21)N1CCN(c2ccccn2)CC1	0	0	0	51	0	0
COc1cc(OC)cc(C(=O)NNC(=O)c2ccccn2)c1	0	0	0	0	0	0
COc1ccc(NC(=O)c2oc3ccccc3c2NC(=O)C2CC2)cc1	0	0	0	0	0	0
O=c1c2c(nc3cc(-c4ccccc4)[nH]n13)CCC2	61	3.7	0	0	135	0
Cc1ccc(C(=O)Nc2cccc(C(=O)O)c2)cc1	62	5.3	0	0	0	0
Cc1ccccc1NC(=O)c1cnc2ccccn2c1=O	82	0	0	0	0	0
CCN1CCN(Cc2ccc(NC(=O)Nc3ccccc3Cl)cc2)CC1	66	0	0	-	0	141
